Measured values: ChEMBL document CHEMBL4808228, “Synthesis of novel 1,2,4-trioxanes and antimalarial evaluation against multidrug-resistant Plasmodium yoelii nigeriensis” (2021)

Experiments:
Assay type in all cases: functional
[1] = test system: Plasmodium yoelii; test: Antimalarial activity against multidrug-resistant Plasmodium yoelii infected in Swiss mouse assessed as inhibition of parasitemia at 48 mg/kg, po for 4 days measured on day 4 relative to control; conditions: 96 h, time 4 day
Procedure, shortened: (§1)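 Swiss mice (25 ± 1 g), five per dose, were infected with 1 X 10⁶ parasitized RBC on day 0. Dosing was oral on days 0–3, twice daily, in groundnut oil (0.1 ml per dose). Day-4 thin-smear parasitaemia gave % suppression = [(C−T)/C] × 100 versus the control group. 100% meant no parasites in 50 oil immersion fields.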

[2] = test system: Plasmodium yoelii; test: Antimalarial activity against multidrug-resistant Plasmodium yoelii infected in Swiss mouse assessed as inhibition of parasitemia at 48 mg/kg, im for 4 days measured on day 4 relative to control; conditions: 96 h, time 4 day
Procedure, shortened: (§2)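 In this im regimen, mice (Swiss, 25 ± 1 g; n = 5 per dose) received 1 X 10⁶ parasitized RBC on day 0 and were treated on days 0–3 in two divided daily doses. Parasitaemia on day 4 was read from thin blood smears, and suppression = [(C−T)/C] × 100 relative to the control group. Full suppression meant none seen in 50 oil immersion fields.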

[3] = test system: Plasmodium yoelii; test: Antimalarial activity against multidrug-resistant Plasmodium yoelii infected in Swiss mouse assessed as animal survival at 48 mg/kg, po for 4 days and measured for 28 days; conditions: 672 h, time 28 day
Procedure, shortened: (§3)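 Swiss mice (25 ± 1 g) were inoculated with 1 X 10⁶ parasitized RBC on day 0. Groups of five were dosed orally on days 0–3 in two divided daily doses, in groundnut oil, 0.1 ml per dose. Thin blood smears were read on days 4–28, and mice without patent infection by day 28 counted as cured. β-Arteether was the positive control.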

[4] = test system: Plasmodium yoelii; test: Antimalarial activity against multidrug-resistant Plasmodium yoelii infected in Swiss mouse assessed as animal survival at 48 mg/kg, im for 4 days and measured for 28 days; conditions: 672 h, time 28 day
Procedure, shortened: (§4)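 Intramuscular dosing of groups of five Swiss mice (25 ± 1 g) infected on day 0 with 1 X 10⁶ parasitized RBC, on days 0–3 in two divided daily doses. Parasitaemia came from thin blood smears over days 4–28. Animals without patent infection till day 28 were recorded as cured. The strain is resistant to chloroquine, mefloquine and halofantrine.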

[5] = test system: Plasmodium yoelii; test: Antimalarial activity against multidrug-resistant Plasmodium yoelii infected in Swiss mouse assessed as inhibition of parasitemia at 24 mg/kg, po for 4 days measured on day 4 relative to control; conditions: 96 h, time 4 day; procedure, shortened: as §1
[6] = test system: Plasmodium yoelii; test: Antimalarial activity against multidrug-resistant Plasmodium yoelii infected in Swiss mouse assessed as inhibition of parasitemia at 24 mg/kg, im for 4 days measured on day 4 relative to control; conditions: 96 h, time 4 day; procedure, shortened: as §2
[7] = test system: Plasmodium yoelii; test: Antimalarial activity against multidrug-resistant Plasmodium yoelii infected in Swiss mouse assessed as animal survival at 24 mg/kg, po for 4 days and measured for 28 days; conditions: 672 h, time 28 day; procedure, shortened: as §3
[8] = test system: Plasmodium yoelii; test: Antimalarial activity against multidrug-resistant Plasmodium yoelii infected in Swiss mouse assessed as animal survival at 24 mg/kg, im for 4 days and measured for 28 days; conditions: 672 h, time 28 day; procedure, shortened: as §4
[9] = test system: Plasmodium yoelii; test: Antimalarial activity against multidrug-resistant Plasmodium yoelii infected in Swiss mouse assessed as inhibition of parasitemia at 48 mg/kg, im for 4 days measured on day 4 relative to po dosed artemisinin; conditions: time 4 day
[10] = test system: Plasmodium yoelii; test: Antimalarial activity against multidrug-resistant Plasmodium yoelii infected in Swiss mouse assessed as inhibition of parasitemia at 48 mg/kg, po for 4 days measured on day 4 relative to po dosed artemisinin; conditions: time 4 day
[11] = test system: Plasmodium yoelii; test: Antimalarial activity against multidrug-resistant Plasmodium yoelii infected in Swiss mouse assessed as inhibition of parasitemia at 96 mg/kg, po for 4 days measured on day 4 relative to control; conditions: 96 h, time 4 day; procedure, shortened: as §1
[12] = test system: Plasmodium yoelii; test: Antimalarial activity against multidrug-resistant Plasmodium yoelii infected in Swiss mouse assessed as inhibition of parasitemia at 96 mg/kg, im for 4 days measured on day 4 relative to control; conditions: 96 h, time 4 day; procedure, shortened: as §2
[13] = test system: Plasmodium yoelii; test: Antimalarial activity against multidrug-resistant Plasmodium yoelii infected in Swiss mouse assessed as animal survival at 96 mg/kg, po for 4 days and measured for 28 days; conditions: 672 h, time 28 day; procedure, shortened: as §3
[14] = test system: Plasmodium yoelii; test: Antimalarial activity against multidrug-resistant Plasmodium yoelii infected in Swiss mouse assessed as animal survival at 96 mg/kg, im for 4 days and measured for 28 days; conditions: 672 h, time 28 day; procedure, shortened: as §4

Row | SMILES | inhibition in vivo at 48 mg/kg [1] | inhibition in vivo at 48 mg/kg [2] | survival at 48 mg/kg [3] | survival at 48 mg/kg [4] | inhibition in vivo at 96 mg/kg [11] | inhibition in vivo at 96 mg/kg [12] | survival at 96 mg/kg [13] | survival at 96 mg/kg [14] | also measured
1 | C=C(c1ccc(Oc2ccc3ccc(OCCOC(=O)CCC(=O)O)cc3c2)cc1)C1COC2(OO1)C1CC3CC(C1)CC2C3 (centres undefined) | 77.4% | 58.8% | 0% | 0% | – | – | – | – | –
2 | C=C(c1ccc(Oc2ccc3ccc(OCCOC(=O)CCC(=O)O)cc3c2)cc1)C1COC2(CCCCC2)OO1 (centres undefined) | 100% | 100% | – | 60% | – | – | – | – | –
3 | C=C(c1ccc(Oc2ccc3ccc(OCCOC(=O)CCC(=O)O)cc3c2)cc1)C1COC2(CCCC2)OO1 (centres undefined) | 100% | 100% | 100% | 100% | – | – | – | – | inhibition in vivo at 24 mg/kg [5]: 100%; inhibition in vivo at 24 mg/kg [6]: 100%; survival at 24 mg/kg [7]: 0%; survival at 24 mg/kg [8]: 80%; fold change (FC) [9]: 2; fold change (FC) [10]: 2
4 | C=C(c1ccc(Oc2ccc3ccc(OCCO)cc3c2)cc1)C1COC2(OO1)C1CC3CC(C1)CC2C3 (centres undefined) | 83.2% | 51.4% | 0% | 0% | – | – | – | – | –
5 | C=C(c1ccc(Oc2ccc(OCCOC(=O)CCC(=O)O)cc2)cc1)C1COC2(CCCCC2)OO1 (centres undefined) | – | – | – | – | 10% | 28.4% | 0% | 0% | –
6 | C=C(c1ccc(Oc2cccc3c(OCCO)cccc23)cc1)C1COC2(CCCC2)OO1 (centres undefined) | 44.1% | 46.2% | 0% | 0% | – | – | – | – | –
7 | C=C(c1ccc(Oc2cccc3c(OCCOC(=O)CCC(=O)O)cccc23)cc1)C1COC2(CCCC2)OO1 (centres undefined) | 39.4% | 28.3% | 0% | 0% | – | – | – | – | –
8 | C=C(c1ccc(Oc2ccc3ccc(OCCO)cc3c2)cc1)C1COC2(CCCCC2)OO1 (centres undefined) | 83.5% | 71.6% | 0% | 0% | – | – | – | – | –
9 | C=C(c1ccc(Oc2cccc3c(OCCOC(=O)CCC(=O)O)cccc23)cc1)C1COC2(OO1)C1CC3CC(C1)CC2C3 (centres undefined) | 27.5% | 42.2% | 0% | 0% | – | – | – | – | –
10 | C=C(c1ccc(Oc2ccc(OCCO)cc2)cc1)C1COC2(CCCCC2)OO1 (centres undefined) | – | – | – | – | 45.4% | 72.4% | 0% | 0% | –
11 | C=C(c1ccc(Oc2ccc(OCCO)cc2)cc1)C1COC2(OO1)C1CC3CC(C1)CC2C3 (centres undefined) | 85.5% | – | 0% | – | 100% | 100% | 100% | 0% | –
12 | C=C(c1ccc(Oc2cccc3c(OCCO)cccc23)cc1)C1COC2(OO1)C1CC3CC(C1)CC2C3 (centres undefined) | 100% | 46.2% | 40% | 0% | – | – | – | – | –
13 | C=C(c1ccc(Oc2ccc(OCCOC(=O)CCC(=O)O)cc2)cc1)C1COC2(OO1)C1CC3CC(C1)CC2C3 (centres undefined) | – | – | – | – | 35.6% | 100% | 0% | 40% | –
14 | C=C(c1ccc(Oc2ccc(OCCO)cc2)cc1)C1COC2(CCCC2)OO1 (centres undefined) | – | – | – | – | 38.4% | 85.2% | 0% | 0% | –
15 | C=C(c1ccc(Oc2cccc3c(OCCO)cccc23)cc1)C1COC2(CCCCC2)OO1 (centres undefined) | 38.2% | 46.2% | 0% | 0% | – | – | – | – | –
16 | C=C(c1ccc(Oc2cccc3c(OCCOC(=O)CCC(=O)O)cccc23)cc1)C1COC2(CCCCC2)OO1 (centres undefined) | 49.8% | 26.6% | 0% | 0% | – | – | – | – | –
17 | C=C(c1ccc(Oc2ccc3ccc(OCCO)cc3c2)cc1)C1COC2(CCCC2)OO1 (centres undefined) | 100% | 100% | 80% | 80% | – | – | – | – | –
18 | C=C(c1ccc(Oc2ccc(OCCOC(=O)CCC(=O)O)cc2)cc1)C1COC2(CCCC2)OO1 (centres undefined) | – | – | – | – | 44.3% | 77.8% | 0% | 0% | –
19 | C[C@@H]1CC[C@H]2[C@@H](C)C(=O)O[C@@H]3O[C@@]4(C)CC[C@@H]1[C@]32OO4 [ARTEMISININ] | – | 100% | – | 100% | 100% | – | – | – | inhibition in vivo at 24 mg/kg [6]: 100%; survival at 24 mg/kg [8]: 80%
